Laboratory results as given in ChEMBL document CHEMBL4706684, “Discovering High Potent Hsp90 Inhibitors as Antinasopharyngeal Carcinoma Agents through Fragment Assembling Approach” (J Med Chem, 2021).
pIC50, pKd: −log10 of the molar value. Activity calls are given as the source filed them. The rule behind the calls is not given here.

Legend:
[1] = target: T1, Heat shock protein HSP 90-alpha (Homo sapiens, UniProt P07900); assay: Binding affinity to HSP90-alpha (unknown origin) expressed in Escherichia coli BL21 by SPR assay
[2] = target: T1, Heat shock protein HSP 90-alpha; assay: Inhibition of HSP90-alpha (unknown origin) expressed in Escherichia coli BL21 assessed as reduction in ATPase activity in presence of PEP, NADH and ATP by pyruvate kinase/lactic dehydrogenase based coupled enzyme assay
[3] = target: T2, Heat shock protein HSP 90-beta (Homo sapiens, UniProt P08238); assay: Inhibition of HSP90-beta (unknown origin) expressed in Escherichia coli BL21 assessed as reduction in ATPase activity in presence of PEP, NADH and ATP by pyruvate kinase/lactic dehydrogenase based coupled enzyme assay
[4] = tested on: CNE-2; assay: Cytotoxicity in human CNE-2 cells assessed as reduction in cell viability incubated for 48 hrs by MTT assay; type: cell-based; details: CNE-2, 48 h
Outline: (§1)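 Cells were seeded at 3 × 10³ cells per well and grown for 24 h at 37 °C in 5% CO₂. CNE2 was grown in RPMI 1640 and HeLa and HepG2 in DMEM, each with 10% FBS and 1% penicillin/streptomycin. Cells were exposed to 0−20 μM inhibitor for 48 h, with a DMSO solvent control. MTT (0.5 mg/mL) was then added for 3 h.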

[5] = target: T2, Heat shock protein HSP 90-beta; assay: Binding affinity to HSP90-beta (unknown origin) expressed in Escherichia coli BL21 by SPR assay
[6] = tested on: HeLa; assay: Cytotoxicity in human HeLa cells assessed as reduction in cell viability incubated for 48 hrs by MTT assay; type: cell-based; outline: as §1
[7] = tested on: HepG2; assay: Cytotoxicity in human HepG2 cells assessed as reduction in cell viability incubated for 48 hrs by MTT assay; type: cell-based; details: HepG2, 48 h; outline: as §1

T2 sequence (P08238 whole entry): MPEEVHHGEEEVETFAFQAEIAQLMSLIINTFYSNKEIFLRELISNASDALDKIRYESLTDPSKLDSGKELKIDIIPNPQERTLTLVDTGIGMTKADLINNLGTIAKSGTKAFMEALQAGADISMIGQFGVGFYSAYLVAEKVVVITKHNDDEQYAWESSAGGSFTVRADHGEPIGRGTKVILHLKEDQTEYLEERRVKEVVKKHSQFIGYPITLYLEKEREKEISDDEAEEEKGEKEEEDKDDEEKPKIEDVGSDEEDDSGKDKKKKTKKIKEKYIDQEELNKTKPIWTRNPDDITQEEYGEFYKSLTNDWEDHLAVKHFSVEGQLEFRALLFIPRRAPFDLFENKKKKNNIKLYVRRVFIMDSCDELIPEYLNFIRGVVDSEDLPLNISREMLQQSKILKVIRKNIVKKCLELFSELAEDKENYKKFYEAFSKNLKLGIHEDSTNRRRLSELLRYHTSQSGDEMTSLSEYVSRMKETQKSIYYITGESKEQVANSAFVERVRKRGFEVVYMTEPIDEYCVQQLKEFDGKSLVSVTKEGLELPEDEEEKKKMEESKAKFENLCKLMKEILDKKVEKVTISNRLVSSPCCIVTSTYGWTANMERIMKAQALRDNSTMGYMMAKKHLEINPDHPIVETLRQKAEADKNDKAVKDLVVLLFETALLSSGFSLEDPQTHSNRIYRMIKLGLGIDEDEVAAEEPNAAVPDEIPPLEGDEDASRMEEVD

Nc1cccs1
Activity [1]: Active

CC(C)(C)c1ccc(Cn2cc(-c3ccc(O)cc3)nn2)c(O)c1
pIC50 [2]: < 4.40
pIC50 [3]: < 4.40
pIC50 [4]: < 4.70

COc1ccc(-c2cn(Cc3ccc(C(C)(C)C)cc3)nn2)cc1
pKd [1]: 5.32
pIC50 [2]: 5.25
pKd [5]: 5.32
pIC50 [3]: 5.25
pIC50 [6]: < 4.30
pIC50 [4]: 5.40
pIC50 [7]: < 4.30

CC(C)(C)c1ccc(Cn2cc(-c3ccc(O)cc3)nn2)cc1
pIC50 [2]: 5.89
pIC50 [3]: 5.74
pIC50 [4]: 5.25

COc1cc(-c2cn(Cc3ccc(C(C)(C)C)cc3)nn2)cc(OC)c1OC
pIC50 [2]: 5.57
pIC50 [3]: 5.57
pIC50 [4]: 5.74

COc1ccc(-c2cn(Cc3ccc(C(C)(C)C)cc3)nn2)c([N+](=O)[O-])c1
pIC50 [2]: 5.30
pIC50 [3]: 5.30
pIC50 [4]: 5.80

Nc1cc(-c2ccccc2)n[nH]1
Activity [1]: Active

CC(=O)c1ccc(-n2ccnc2)cc1
Activity [1]: Active

CC(C)(C)c1ccc(Cn2cc(-c3ccc(O)cc3[N+](=O)[O-])nn2)cc1
pIC50 [2]: 5.77
pIC50 [3]: 5.77
pIC50 [4]: 5.80

C=CCNC1=C2C[C@@H](C)C[C@H](OC)[C@H](O)[C@@H](C)/C=C(\C)[C@H](OC(N)=O)[C@@H](OC)/C=C\C=C(/C)C(=O)NC(=CC1=O)C2=O [TANESPIMYCIN]
pIC50 [6]: 4.71
pIC50 [4]: 5.52
pIC50 [7]: 5.10

O=C(O)c1csc(-c2ccc(Cl)cc2)n1
Activity [1]: Active

COc1ccc(-c2cn(Cc3cc(C(F)(F)F)cc(C(F)(F)F)c3)nn2)cc1
pKd [1]: 5.51
pIC50 [2]: 5.21
pKd [5]: 5.15
pIC50 [3]: 5.01
pIC50 [6]: 4.65
pIC50 [4]: 4.85
pIC50 [7]: 4.74

CC(C)(C)c1ccc(Cn2cc(-c3ccc(O)cc3N)nn2)cc1
pIC50 [2]: 4.86
pIC50 [3]: 4.84
pIC50 [4]: 5.80

CC(C)(C)c1csc(N)n1
Activity [1]: Active

CCSc1ccc(N)s1
Activity [1]: Active

COc1ccc(-c2cn(Cc3ccc(C(C)(C)C)cc3)nn2)c(N)c1
pIC50 [2]: < 4.40
pIC50 [3]: < 4.40
pIC50 [4]: < 4.70

Cc1noc(N)c1C
Activity [1]: Active
